The source made the active and inactive calls. The rule behind the calls is not given here. Square brackets hold non-standard residues; d marks the D form. Peptide text beside a SMILES is read from it. * marks the point of attachment. Dnp = O=[N+]([O-])c1ccc(*)c([N+](=O)[O-])c1; Gla = N[C@@H](CC(C(=O)O)C(=O)O)C(=O)O; Aad = N[C@@H](CCCC(=O)O)C(=O)O
How the values were obtained:
MDA-MB-231 [1] = assay: Induction of opsonization in human MDA-MB-231 cells assessed as increase in recruitment of anti-FITC antibody to cell surface at 1 uM measured after 5 to 10 mins at pH 6 by Alexa Fluor 647 conjugated anti-FITC antibody based flow cytometry relative to pH 7.4; format: functional
Summary of the method: (§1)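 Cells in suspension (350000 MDA-MB-231) given 1 μM pH-adjusted conjugate for 5 or 10 min at 37 °C, pH 7.4 or 6.0, washed, then Alexa Fluor 647 anti-FITC mouse mAb in PBS/10% FBS 30 min at 4 °C, PFA-fixed. Flow cytometry, ≥3000 events; fold over pH 7.4 antibody-only cells; mean ± SEM, n = 3.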

Lipid bilayer [2] = assay: Binding affinity to POPC large unilamellar vesicle at 1:300 ratio measured after 30 mins at pH 5 to 7.4 by tryptophan fluorescence spectroscopic analysis
Summary of the method: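 Peptide (7 μM final, from 20 μM stock in 5 mM sodium phosphate pH 8.0) with extruded 100 nm POPC LUVs at 1:300; pH set with HCl, 30 min RT before tryptophan emission spectra were recorded.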

MDA-MB-231 [3] = assay: Induction of opsonization in human MDA-MB-231 cells assessed as increase in recruitment of anti-FITC antibody to cell surface at 1 uM measured after 5 to 10 mins at pH 6 to 7.4 by Alexa Fluor 647 conjugated anti-FITC antibody based flow cytometry; format: functional; summary of the method: as §1
Lipid bilayer [4] = assay: Binding affinity to POPC large unilamellar vesicle at 1:300 ratio measured after 30 mins at pH 5 by circular dichroism spectroscopic analysis
Summary of the method: (§2)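 Peptide (20 μM stock in 5 mM sodium phosphate pH 8.0; 7 μM final) mixed with POPC LUVs (extruded, 100 nm pores) at 1:300, pH lowered with HCl, 30 min RT. Far-UV CD 260–200 nm in 0.1 cm cuvette, ≥5 scans averaged, liposome spectrum subtracted; expressed as mean residue molar ellipticity.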

[5] = Drug internalization in human MDA-MB-231 cells assessed as increase in fluorescence at 1 uM measured after 30 mins at pH 6 to 7.4 in presence of FITC-labeled anti-human IgG by flow cytometric method; format: ADME, cell-based; settings: mda-mb-231, pH 6, 0.5 h
Summary of the method: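 Control for specificity: MDA-MB-231 treated with 1 μM conjugate at pH 7.4 or 6.0 (5–10 min, 37 °C), washed, then incubated ± 25 μg/mL FITC anti-human IgG in PBS/10% FBS, 30 min at 4 °C, fixed, read by flow cytometry.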

MDA-MB-231 [6] = assay: Induction of opsonization in human MDA-MB-231 cells assessed as increase in recruitment of anti-DNP antibody to cell surface at 1 uM measured after 5 to 10 mins at pH 6 to 7.4 by AlexaFluor-488-conjugated anti-DNP antibody based flow cytometry; format: functional
Summary of the method: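 Conjugate pre-incubated 1 h RT at 20 μM in 5 mM sodium phosphate pH 9.0, diluted, then pH adjusted with citrate buffer. MDA-MB-231 (350000 cells, suspension) exposed to 1 μM for 5 or 10 min, 37 °C, pH 7.4 or 6.0, washed, stained with 25 μg/mL anti-DNP-A488 30 min at 4 °C, PFA-fixed. Flow cytometry, ≥3000 events; fold over pH 7.4 antibody-only cells.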

Lipid bilayer [7] = assay: Binding affinity to POPC large unilamellar vesicle at 1:300 ratio measured after 30 mins at pH 5 to 7.4 by circular dichroism spectroscopic analysis; summary of the method: as §2

Activity (Lipid bilayer [2])	Activity (Lipid bilayer [4])	Drug uptake [5]	Activity (Lipid bilayer [7])	SMILES	fold change (FC) (MDA-MB-231 [1])	Activity (MDA-MB-231 [3])	Activity (MDA-MB-231 [6])
		Not Active	Active	CC[C@H](C)[C@H](NC(=O)[C@@H]1CCCN1C(=O)[C@H](CC(N)=O)NC(=O)[C@H](CCC(N)=O)NC(=O)[C@H](CCC(=O)O)NC(=O)[C@@H](N)CCCCNc1ccc([N+](=O)[O-])cc1[N+](=O)[O-])C(=O)N[C@@H](Cc1ccc(O)cc1)C(=O)N[C@@H](Cc1c[nH]c2ccccc12)C(=O)N[C@@H](C)C(=O)N[C@@H](CCCNC(=N)N)C(=O)N[C@@H](Cc1ccc(O)cc1)C(=O)N[C@@H](C)C(=O)N[C@@H](CC(=O)O)C(=O)N[C@@H](Cc1c[nH]c2ccccc12)C(=O)N[C@@H](CC(C)C)C(=O)N[C@@H](Cc1ccccc1)C(=O)N[C@H](C(=O)N[C@H](C(=O)N1CCC[C@H]1C(=O)N[C@@H](CC(C)C)C(=O)N[C@@H](CC(C)C)C(=O)N[C@@H](CC(C)C)C(=O)N[C@@H](CC(C)C)C(=O)N[C@@H](CC(=O)O)C(=O)N[C@@H](CC(C)C)C(=O)N[C@@H](C)C(=O)N[C@@H](CC(C)C)C(=O)N[C@@H](CC(C)C)C(=O)N[C@H](C(=O)N[C@@H](CC(=O)O)C(=O)N[C@@H](C)C(=O)N[C@@H](CC(=O)O)C(=O)N[C@@H](CCC(=O)O)C(=O)NCC(=O)N[C@H](C(=O)NCC(N)=O)[C@@H](C)O)C(C)C)[C@@H](C)O)[C@@H](C)O (H-K(Dnp)EQNPIYWARYADWLFTTPLLLLDLALLVDADEGTG-NH2)			Active
		Not Active	Active	CC[C@H](C)[C@H](NC(=O)[C@@H]1CCCN1C(=O)[C@H](CC(N)=O)NC(=O)[C@H](CCC(N)=O)NC(=O)[C@H](CCC(=O)O)NC(=O)[C@@H](N)CCCCNc1ccc([N+](=O)[O-])cc1[N+](=O)[O-])C(=O)N[C@@H](Cc1ccc(O)cc1)C(=O)N[C@@H](Cc1c[nH]c2ccccc12)C(=O)N[C@@H](C)C(=O)N[C@@H](CCCNC(=N)N)C(=O)N[C@@H](Cc1ccc(O)cc1)C(=O)N[C@@H](C)C(=O)N[C@@H](CC(C(=O)O)C(=O)O)C(=O)N[C@@H](Cc1c[nH]c2ccccc12)C(=O)N[C@@H](CC(C)C)C(=O)N[C@@H](Cc1ccccc1)C(=O)N[C@H](C(=O)N[C@H](C(=O)N1CCC[C@H]1C(=O)N[C@@H](CC(C)C)C(=O)N[C@@H](CC(C)C)C(=O)N[C@@H](CC(C)C)C(=O)N[C@@H](CC(C)C)C(=O)N[C@@H](CCCC(=O)O)C(=O)N[C@@H](CC(C)C)C(=O)N[C@@H](C)C(=O)N[C@@H](CC(C)C)C(=O)N[C@@H](CC(C)C)C(=O)N[C@H](C(=O)N[C@@H](CC(=O)O)C(=O)N[C@@H](C)C(=O)N[C@@H](CC(=O)O)C(=O)N[C@@H](CCC(=O)O)C(=O)NCC(=O)N[C@H](C(=O)NCC(N)=O)[C@@H](C)O)C(C)C)[C@@H](C)O)[C@@H](C)O (H-K(Dnp)EQNPIYWARYA[Gla]WLFTTPLLLL[Aad]LALLVDADEGTG-NH2)			Active

The remaining lines, values behind:

SMILES	Activity (Lipid bilayer [2])	Activity (Lipid bilayer [4])	Drug uptake [5]	Activity (Lipid bilayer [7])	fold change (FC) (MDA-MB-231 [1])	Activity (MDA-MB-231 [3])	Activity (MDA-MB-231 [6])
CC[C@H](C)[C@H](NC(=O)[C@@H]1CCCN1C(=O)[C@H](CC(N)=O)NC(=O)[C@H](CCC(N)=O)NC(=O)[C@H](CCC(=O)O)NC(=O)[C@H](CSC1CC(=O)N(CCC(=O)NOCCOCCOCCOCCOCCOCCOCCOCCOCCOCCOCCOCCC(=O)NCCCNC(=O)c2ccc(-c3c4ccc(=O)cc-4oc4cc(O)ccc34)c(C(=O)O)c2)C1=O)NCC(N)=O)C(=O)N[C@@H](Cc1ccc(O)cc1)C(=O)N[C@@H](Cc1c[nH]c2ccccc12)C(=O)N[C@@H](C)C(=O)N[C@@H](CCCNC(=N)N)C(=O)N[C@@H](Cc1ccc(O)cc1)C(=O)N[C@@H](C)C(=O)N[C@@H](CC(=O)O)C(=O)N[C@@H](Cc1c[nH]c2ccccc12)C(=O)N[C@@H](CC(C)C)C(=O)N[C@@H](Cc1ccccc1)C(=O)N[C@H](C(=O)N[C@H](C(=O)N1CCC[C@H]1C(=O)N[C@@H](CC(C)C)C(=O)N[C@@H](CC(C)C)C(=O)N[C@@H](CC(C)C)C(=O)N[C@@H](CC(C)C)C(=O)N[C@@H](CCC(=O)O)C(=O)N[C@@H](CC(C)C)C(=O)N[C@@H](C)C(=O)N[C@@H](CC(C)C)C(=O)N[C@@H](CC(C)C)C(=O)N[C@H](C(=O)N[C@@H](CC(=O)O)C(=O)N[C@@H](C)C(=O)N[C@@H](CC(=O)O)C(=O)N[C@@H](CCC(=O)O)C(=O)NCC(=O)N[C@H](C(=O)NCC(N)=O)[C@@H](C)O)C(C)C)[C@@H](C)O)[C@@H](C)O (some centres undefined)	Active				2.9	Active	
CC[C@H](C)[C@H](NC(=O)[C@@H]1CCCN1C(=O)[C@H](CC(N)=O)NC(=O)[C@H](CCC(N)=O)NC(=O)[C@H](CCC(=O)O)NC(=O)[C@H](CSC1CC(=O)N(CCC(=O)NOCCOCCOCCOCCOCCOCCC(=O)NCCCNC(=O)c2ccc(-c3c4ccc(=O)cc-4oc4cc(O)ccc34)c(C(=O)O)c2)C1=O)NCC(N)=O)C(=O)N[C@@H](Cc1ccc(O)cc1)C(=O)N[C@@H](Cc1c[nH]c2ccccc12)C(=O)N[C@@H](C)C(=O)N[C@@H](CCCNC(=N)N)C(=O)N[C@@H](Cc1ccc(O)cc1)C(=O)N[C@@H](C)C(=O)N[C@@H](CC(=O)O)C(=O)N[C@@H](Cc1c[nH]c2ccccc12)C(=O)N[C@@H](CC(C)C)C(=O)N[C@@H](Cc1ccccc1)C(=O)N[C@H](C(=O)N[C@H](C(=O)N1CCC[C@H]1C(=O)N[C@@H](CC(C)C)C(=O)N[C@@H](CC(C)C)C(=O)N[C@@H](CC(C)C)C(=O)N[C@@H](CC(C)C)C(=O)N[C@@H](CC(=O)O)C(=O)N[C@@H](CC(C)C)C(=O)N[C@@H](C)C(=O)N[C@@H](CC(C)C)C(=O)N[C@@H](CC(C)C)C(=O)N[C@H](C(=O)N[C@@H](CC(=O)O)C(=O)N[C@@H](C)C(=O)N[C@@H](CC(=O)O)C(=O)N[C@@H](CCC(=O)O)C(=O)NCC(=O)N[C@H](C(=O)NCC(N)=O)[C@@H](C)O)C(C)C)[C@@H](C)O)[C@@H](C)O (some centres undefined)	Active					Active	
CC[C@H](C)[C@H](NC(=O)[C@@H]1CCCN1C(=O)[C@H](CC(N)=O)NC(=O)[C@H](CCC(N)=O)NC(=O)[C@H](CCC(=O)O)NC(=O)[C@H](CSC1CC(=O)N(CCC(=O)NOCCOCCOCCOCCOCCOCCOCCOCCOCCOCCOCCOCCOCCOCCOCCOCCOCCOCCOCCOCCOCCOCCOCCOCCC(=O)NCCCNC(=O)c2ccc(-c3c4ccc(=O)cc-4oc4cc(O)ccc34)c(C(=O)O)c2)C1=O)NCC(N)=O)C(=O)N[C@@H](Cc1ccc(O)cc1)C(=O)N[C@@H](Cc1c[nH]c2ccccc12)C(=O)N[C@@H](C)C(=O)N[C@@H](CCCNC(=N)N)C(=O)N[C@@H](Cc1ccc(O)cc1)C(=O)N[C@@H](C)C(=O)N[C@@H](CC(=O)O)C(=O)N[C@@H](Cc1c[nH]c2ccccc12)C(=O)N[C@@H](CC(C)C)C(=O)N[C@@H](Cc1ccccc1)C(=O)N[C@H](C(=O)N[C@H](C(=O)N1CCC[C@H]1C(=O)N[C@@H](CC(C)C)C(=O)N[C@@H](CC(C)C)C(=O)N[C@@H](CC(C)C)C(=O)N[C@@H](CC(C)C)C(=O)N[C@@H](CC(=O)O)C(=O)N[C@@H](CC(C)C)C(=O)N[C@@H](C)C(=O)N[C@@H](CC(C)C)C(=O)N[C@@H](CC(C)C)C(=O)N[C@H](C(=O)N[C@@H](CC(=O)O)C(=O)N[C@@H](C)C(=O)N[C@@H](CC(=O)O)C(=O)N[C@@H](CCC(=O)O)C(=O)NCC(=O)N[C@H](C(=O)NCC(N)=O)[C@@H](C)O)C(C)C)[C@@H](C)O)[C@@H](C)O (some centres undefined)	Active	Active				Active	
